{"data": "Published values gathered from unrelated publications", "organism": "Staphylococcus aureus", "effect on": "microbial growth"}
{"SMILES": "CO[C@H]1/C=C/O[C@@]2(C)Oc3c(C)c(O)c4c(O)c(c(/C=N/N5CCN(C)CC5)c(O)c4c3C2=O)NC(=O)/C(C)=C\\C=C\\[C@H](C)[C@H](O)[C@@H](C)[C@@H](O)[C@@H](C)[C@H](OC(C)=O)[C@@H]1C", "system": "NEWMAN", "MIC": "0.12 µg/mL"}
{"SMILES": "Cc1ccc2nc(-c3cc(Br)ccc3O)[nH]c2c1", "assay": "broth dilution", "system": "ATCC43300 MRSA", "setting": "drug-resistant strain", "MIC": "128 µg/mL"}
{"SMILES": "O=[N+]([O-])c1ccc(-c2nc3cc(F)ccc3[nH]2)o1", "assay": "broth dilution", "system": "ATCC700699 MRSA", "setting": "drug-resistant strain", "MIC": "4 µg/mL"}
{"SMILES": "CC[C@H](C)C[C@H](C)CCCCCCCCC(=O)N[C@H]1C[C@@H](O)[C@@H](NCCN)NC(=O)[C@@H]2[C@@H](O)CCN2C(=O)[C@H]([C@H](O)CCN)NC(=O)[C@H]([C@H](O)[C@@H](O)c2ccc(O)cc2)NC(=O)[C@@H]2C[C@@H](O)CN2C(=O)[C@H]([C@@H](C)O)NC1=O", "assay": "broth dilution", "system": "MB2865", "MIC": "> 128 µg/mL"}
{"SMILES": "O=[N+]([O-])c1ccc(-c2nc3ccccc3n2Cc2ccccc2)cc1", "assay": "broth dilution", "system": "ATCC43300 MRSA", "setting": "drug-resistant strain", "MIC": "4 µg/mL"}
{"SMILES": "COC(=O)c1cc(-c2cccc(NC(=O)Nc3cccc(Cl)c3Cl)c2)on1", "assay": "broth dilution", "system": "ATCC29213", "MIC": "8 to 16 µg/mL"}
{"SMILES": "CNC(=O)c1cc(Oc2ccc(NC(=S)Nc3ccc(Cl)c(C(F)(F)F)c3)cc2)ccn1", "system": "NCTC8325", "MIC": "10 µM"}
{"SMILES": "O=[N+]([O-])c1cccc(-c2nc3ccccc3[nH]2)c1", "assay": "broth dilution", "system": "ATCC43300 MRSA", "setting": "drug-resistant strain", "MIC": "64 µg/mL"}
{"SMILES": "CO[C@H]1[C@H](O[C@H]([C@H]2O[C@@H](n3ccc(=O)[nH]c3=O)[C@H](O)[C@@H]2O)[C@H](NCCCNC(=O)[C@@H](NC(=O)[C@@H](NC(=O)N[C@H](C(=O)O)C(C)C)[C@@H]2CCN=C(N)N2)[C@@H](OC(=O)CCCCC(C)C)C(C)C)C(=O)O)O[C@H](CN)[C@H]1O", "system": "NEWMAN", "MIC": "> 32 µg/mL"}
{"SMILES": "C/C(=C\\C(=O)OCCCCCCCCC(=O)O)C[C@@H]1OC[C@H](C[C@@H]2O[C@H]2[C@@H](C)[C@H](C)O)[C@@H](O)[C@H]1O", "system": "MRSA", "setting": "drug-resistant strain", "MIC": "0.5 µM"}
{"SMILES": "Oc1cc(Cl)ccc1Oc1ccc(Cl)cc1Cl", "MIC": "1.8 µg/mL"}
{"SMILES": "CCCCCCCC(=O)CP(=O)(O)O", "system": "ATCC33591 MRSA", "setting": "drug-resistant strain", "MIC": "200 µg/mL"}
{"SMILES": "C=CCn1c(-c2ccc(OC)c(OC)c2)nc2ccccc21", "assay": "broth dilution", "system": "ATCC43300 MRSA", "setting": "drug-resistant strain", "MIC": "128 µg/mL"}
{"SMILES": "COC(=O)c1cc(-c2cccc(NC(=O)Nc3cccc(C(F)(F)F)c3)c2)on1", "assay": "broth dilution", "system": "ATCC29213", "MIC": "> 64 µg/mL"}
{"SMILES": "CO/N=C(\\C(=O)N[C@@H]1C(=O)N2C(C(=O)O)=C(CSc3nc(=O)c(=O)[nH]n3C)CS[C@H]12)c1csc(N)n1", "system": "USA300", "MIC": "64 µg/mL"}
{"SMILES": "COc1cccc(OC)c1C(=O)N[C@@H]1C(=O)N2[C@@H]1SC(C)(C)[C@@H]2C(=O)O", "system": "ATCCBAA1720", "setting": "drug-resistant strain, clinical isolate", "MIC": "> 64 µg/mL"}
{"SMILES": "Cc1ccc2nc(-c3ccc([N+](=O)[O-])cc3)n(Cc3ccc(Cl)cc3)c2c1", "assay": "broth dilution", "system": "ATCC43300 MRSA", "setting": "drug-resistant strain", "MIC": "8 µg/mL"}
{"SMILES": "COC(=O)c1cc(-c2cccc(NC(=O)Nc3ccc(C)c(Cl)c3)c2)on1", "assay": "broth dilution", "system": "ATCC29213", "MIC": "> 64 µg/mL"}
{"SMILES": "Clc1ccc(-c2nc3ccccc3[nH]2)cc1", "assay": "broth dilution", "system": "ATCC43300 MRSA", "setting": "drug-resistant strain", "MIC": "128 µg/mL"}
{"SMILES": "COC(=O)c1cc(-c2cccc(NC(=O)Nc3ccc(Cl)cc3Cl)c2)on1", "assay": "broth dilution", "system": "ATCC29213", "MIC": "> 64 µg/mL"}
